As a reminder, the IC50 is the concentration that inhibits the measured activity by half.

We go through eleven compounds from ChEMBL document CHEMBL1765038, “Cytotoxic and anti-inflammatory cembranoids from the Vietnamese soft coral Lobophytum laevigatum” (Bioorg Med Chem, 2011).

One series deals with HL-60. Kind of series: Cytotoxicity against human HL60 cells by MTT assay. It counts as functional, cell-based. The procedure, abridged: (§1)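 MTT colorimetric assay on human cancer cell lines (leukemia HL-60, lung A549, colon HCT-116, breast MCF-7) obtained from the Korea Cell Line Bank; values reported as IC50.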
(Tetrazolium assays rely on reduction of a dye to a coloured formazan, in cell work by metabolically active cells.)

The subject of series [1] is HepG2. Briefly: Inhibition of NF-kappaB-induced COX2 mRNA expression in TNF-alpha-stimulated human HepG2 cells at 1 to 9 uM pretreated for 1 hr by RT-PCR. The series is classed as cell-based. In a few lines:
(§2)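 Hep-G2 cells pretreated with or without compound for 1 h, then exposed to 10 ng/mL TNFα for 6 h. Total mRNA isolated from cell pellets. COX-2 and iNOS transcripts quantified by RT-PCR, with primer specificity checked by gel electrophoresis and melting-curve analysis.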

In series [2] the test system is HepG2. Kind of series: Inhibition of NF-kappaB-induced iNOS mRNA expression in TNF-alpha-stimulated human HepG2 cells at 1 to 9 uM pretreated for 1 hr by RT-PCR. The series is classed as cell-based. In a few lines: as §2
The test system of the next series is MCF7. Kind of series: Cytotoxicity against human MCF7 cells by MTT assay. It counts as functional, cell-based. The procedure, abridged: as §1
Another series concerns A549. Kind of series: Cytotoxicity against human A549 cells by MTT assay. The series is classed as functional, cell-based. The procedure, abridged: as §1
Series [3] in a line: Inhibition of TNF-alpha-induced NF-kappaB transcriptional activity in human HepG2 cells pretreated for 1 hr by luciferase reporter gene assay. The series is classed as cell-based. The procedure, abridged: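 Hep-G2 cells seeded at 2 × 10^5 per well, grown 24 h, then transfected (Lipofectamine LTX) with a firefly luciferase reporter under a minimal CMV promoter with tandem NF-κB response elements. Cells pretreated 1 h with vehicle (DMSO) or compound (0.1, 1, 10 µM), then 10 ng/mL TNFα for 1 h. Lysates read for luminescence. Unstimulated cells as negative control, PDTC 10 µM as positive control. Mean ± SD, n = 6; IC50 derived.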
On the technique in general: A reporter such as luciferase makes a cellular process visible.

The subject of the next series is HCT-116. Kind of series: Cytotoxicity against human HCT116 cells by MTT assay. The series is classed as functional, cell-based. The procedure, abridged:
as §1

In series [4] the test system is HepG2. Kind of series: Cytotoxicity against human HepG2 cells at 0.1 to 10 uM. Conditions: hepg2, 10 µM. It counts as cell-based. The procedure, abridged:
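Hep-G2 viability measured by MTT assay at the concentrations used in the NF-κB reporter and mRNA experiments.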

Active and inactive are the calls of the source. No cut-off for these calls is given here. Some results are limits rather than exact numbers.

As for `COC(=O)[C@@]12CC(=O)[C@@H](C(C)C)CC(=O)[C@@H](C)CCC[C@@H](C)CC(=O)C1CC(C)=C1C2/C=C(\C)CCC2OC(CC[C@]2(C)OC(C)=O)[C@](C)(O)C[C@H]1O` (stereo partly drawn) [XIMAOLIDE F], the concentration for half-maximal inhibition (IC50) in the series with HL-60 was 9 µM; with MCF7 it was above 40 µM; in the series with A549, 28.4 µM; in series [3], 6.9 µM; in the series with HCT-116 it was 16.4 µM. In addition, the inhibition result in the series with HepG2 [1] and with HepG2 [2] was “Dose-dependent effect” each time. In addition, the Activity entry in the series with HepG2 [4] is “Non-toxic”.
Turning to `C/C1=C/[C@]2(O)OC[C@@]3(C)O[C@]32CC[C@](C)(O)/C=C/C[C@@](C)(O)[C@@H](O)CC1`, the outcome in the series on HL-60, in the series with MCF7, with A549 and in the series on HCT-116 was inactive.
`C=C1CO[C@H]2/C=C(\C)CC[C@@H]3O[C@]3(C)CC/C=C(\C)CC[C@@]12O` [LAEVIGATOL B]: the outcome in the series on HL-60, in the series on MCF7, with A549 and in the series with HCT-116 was inactive. Moreover, the inhibition entry in the series on HepG2 [1] and in the series on HepG2 [2] was “Dose-dependent effect” throughout. In addition, in series [3], the IC50 stood at 9.7 µM. Further, the Activity entry in the series with HepG2 [4] was “Non-toxic”.
For `O=C1c2c(O)ccc(O)c2C(=O)c2c(NCCNCCO)ccc(NCCNCCO)c21` [MITOXANTRONE], the IC50 was determined as 7.9 µM with HL-60 and 7.2 µM in the series on HCT-116.
In the case of `COC(=O)[C@]12CC(=O)[C@H](C(C)C)CC(=O)[C@H](C)CCC[C@H](C)CC(=O)[C@H]1CC(C)=C1C[C@H](OC(C)=O)[C@](C)(O)[C@H]3CC[C@@](C)(O)[C@H](CC/C(C)=C/[C@@H]12)O3` [NYALOLIDE], the IC50 in the series on HL-60 came out at 28.1 µM; in the series on MCF7, 35.5 µM; in the series with A549, 28.7 µM; with HCT-116, 17.5 µM.
For the compound `C/C1=C\[C@@H]2O[C@@H](O)[C@@]3(C)O[C@@]23CC/C(C)=C/CC[C@@]2(C)O[C@H]2CC1` [LAEVIGATOL A], the result in the series on HL-60, in the series with MCF7, with A549 and in the series on HCT-116 was inactive. The inhibition result with HepG2 [1] and in the series with HepG2 [2] was “Dose-dependent effect” throughout. Besides, the IC50 in series [3] worked out at 9.4 µM. The Activity entry with HepG2 [4] was “Non-toxic”.
For `COC(=O)/C1=C\C=C(\C(C)C)CCC2=CCC[C@](C)(OC2=O)[C@@H](OC(C)=O)CC1` [EMBLIDE], the IC50 with HL-60 is 38.8 µM; in the series on MCF7, above 40 µM; in the series with A549, above 40 µM; in the series with HCT-116, above 40 µM.
Take `CC1=C2CC/C(C)=C/CC[C@@]3(C)O[C@H]3CC[C@](C)(O)/C=C/2OC1=O`: the outcome with HL-60, in the series with MCF7, with A549 and in the series on HCT-116 was inactive.
With `C/C1=C\[C@]2(O)OC[C@@]3(C)O[C@]32CC[C@](C)(O)/C=C/C[C@@]2(C)O[C@H]2CC1`, the outcome in the series with HL-60, in the series with MCF7, in the series on A549 and in the series on HCT-116 was inactive.
`COC(=O)[C@@]12CC(=O)[C@@H](C(C)C)CC(=O)[C@@H](C)CCC[C@@H](C)CC(=O)[C@@H]1CC(C)=C1[C@@H]3C[C@@](C)(O)[C@H](CC[C@@H](C)C(=O)CC/C(C)=C/[C@H]12)O3` [METHYL TORTUOATE B]: the half-maximal inhibitory concentration (IC50) in the series with HL-60 was 25.8 µM; with MCF7, above 40 µM; in the series on A549, 24.4 µM; in series [3], 6.7 µM; in the series on HCT-116, 19.7 µM. In addition, the inhibition result with HepG2 [1] and in the series with HepG2 [2] was “Dose-dependent effect” each time. In the series on HepG2 [4], the Activity result was “Non-toxic”.
Turning to `CC1=C2CC/C(C)=C/CC[C@]3(C)O[C@H]3CC/C(C)=C/[C@@H]2OC1=O` [SARCOPHINE], the IC50 in the series with HL-60 was 34.7 µM; in the series on MCF7, above 40 µM; with A549, above 40 µM; in the series on HCT-116, above 40 µM.
